Assay results as given in ChEMBL document CHEMBL3286189, “Discovery and SAR studies of a novel class of cytotoxic 1,4-disubstituted piperidines via Ugi reaction” (Eur J Med Chem, 2014).

Key:
L1210 = assay: Cytostatic activity against mouse L1210 cells assessed as inhibition of cell proliferation after 48 hrs by coulter counting analysis; format: functional, cell-based; conditions: Mus musculus, L1210, 48 h
Procedure, shortened: (§1)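 Anti-proliferative screen in murine leukemia L1210, human T-lymphocyte CEM and human cervix carcinoma HeLa cultures. The value reported is the IC50, the concentration that inhibits cell proliferation by 50%.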

HeLa = assay: Cytostatic activity against human HeLa cells assessed as inhibition of cell proliferation after 72 hrs by coulter counting analysis; format: functional, cell-based; conditions: Homo sapiens, HeLa, 72 h; procedure, shortened: as §1
CAKI-1 [1] = assay: Cytostatic activity against human Caki1 cells assessed as inhibition of cell proliferation after 96 hrs by coulter counting analysis; format: functional, cell-based; conditions: CAKI-1, 96 h
Procedure, shortened: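 Anti-proliferative testing extended to human kidney Caki-1 and human liver Huh-7 tumour cells. The value reported is the IC50, the concentration that inhibits tumour cell growth by 50%.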

CCRF-CEM = assay: Anticancer activity against human CCRF-CEM cells; format: functional
Procedure, shortened: (§2)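 Values come from the NCI 60-cell-line human tumour panel, run on a single analog. Cytostatic and cytotoxic responses were read for each cell line across graded molar concentrations of that compound.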

K562 = assay: Anticancer activity against human K562 cells; format: functional; procedure, shortened: as §2
RPMI-8226 = assay: Anticancer activity against human RPMI8226 cells; format: functional; procedure, shortened: as §2
SR = assay: Anticancer activity against human SR cells; format: functional; procedure, shortened: as §2
A549 = assay: Anticancer activity against human A549/ATCC cells; format: functional; procedure, shortened: as §2
[2] = Anticancer activity against human HOP92 cells; format: functional; procedure, shortened: as §2
NCI-H23 = assay: Anticancer activity against human NCI-H23 cells; format: functional; procedure, shortened: as §2
NCI-H460 = assay: Anticancer activity against human NCI-H460 cells; format: functional; procedure, shortened: as §2
NCI-H522 = assay: Anticancer activity against human NCI-H522 cells; format: functional; procedure, shortened: as §2
COLO 205 = assay: Anticancer activity against human COLO205 cells; format: functional; procedure, shortened: as §2
[3] = Anticancer activity against human HCC2998 cells; format: functional; procedure, shortened: as §2
KM12 = assay: Anticancer activity against human KM12 cells; format: functional; procedure, shortened: as §2
SW-620 = assay: Anticancer activity against human SW620 cells; format: functional; procedure, shortened: as §2
SF-268 = assay: Anticancer activity against human SF268 cells; format: functional; procedure, shortened: as §2
[4] = Anticancer activity against human SF295 cells; format: functional; procedure, shortened: as §2
SNB-19 = assay: Anticancer activity against human SNB19 cells; format: functional; procedure, shortened: as §2
[5] = Anticancer activity against human LOXIMVI cells; format: functional; conditions: LOX IMVI; procedure, shortened: as §2
MDA-MB-435 = assay: Anticancer activity against human MDA-MB-435 cells; format: functional; procedure, shortened: as §2
[6] = Anticancer activity against human UACC257 cells; format: functional
Procedure, shortened: (§3)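 Assayed in the NCI Cancer-60 human tumour cell line panel, with activity read across several log-step concentrations.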

[7] = Anticancer activity against human OVCAR3 cells; format: functional; procedure, shortened: as §2
[8] = Anticancer activity against human OVCAR4 cells; format: functional; procedure, shortened: as §2
[9] = Anticancer activity against human OVCAR8 cells; format: functional; procedure, shortened: as §2
SK-OV-3 = assay: Anticancer activity against human SKOV3 cells; format: functional; procedure, shortened: as §2
786-0 = assay: Anticancer activity against human 786-0 cells; format: functional; procedure, shortened: as §2
A498 = assay: Anticancer activity against human A498 cells; format: functional; procedure, shortened: as §2
CAKI-1 [10] = assay: Anticancer activity against human Caki1 cells; format: functional
[11] = Anticancer activity against human RXF393 cells; format: functional; procedure, shortened: as §2
SN12C = assay: Anticancer activity against human SN12C cells; format: functional; procedure, shortened: as §2
TK-10 = assay: Anticancer activity against human TK10 cells; format: functional; procedure, shortened: as §2
[12] = Anticancer activity against human UO31 cells; format: functional; procedure, shortened: as §3
PC-3 = assay: Anticancer activity against human PC3 cells; format: functional; procedure, shortened: as §2
DU-145 = assay: Anticancer activity against human DU145 cells; format: functional; procedure, shortened: as §2
MCF7 = assay: Anticancer activity against human MCF7 cells; format: functional; procedure, shortened: as §2
MDA-MB-231 = assay: Anticancer activity against human MDA-MB-231/ATCC cells; format: functional; procedure, shortened: as §2
[13] = Anticancer activity against human BT549 cells; format: functional; procedure, shortened: as §2
T47D = assay: Anticancer activity against human T47D cells; format: functional; procedure, shortened: as §2
MDA-MB-468 = assay: Anticancer activity against human MDA-MB-468 cells; format: functional; procedure, shortened: as §2
[14] = read-out: pLC50 (the source's name) (converted)

Compound: CC(C)(C)OC(=O)N[C@@H](Cc1ccccc1)C(=O)N(Cc1ccccc1)C1(C(=O)NCc2ccccc2)CCN(Cc2ccccc2)CC1
- IC50 (L1210): 3.5 µM
- IC50 (HeLa): 4.2 µM
- IC50 (CAKI-1 [1]): 9.5 µM
- GI50 (CCRF-CEM): 3.31 µM
- CC50 (CCRF-CEM; [14]): > 100 µM
- TGI (CCRF-CEM; read-out: pTGI): > 100 µM
- GI50 (K562): 3.39 µM
- CC50 (K562; [14]): > 100 µM
- TGI (K562; read-out: pTGI): > 100 µM
- GI50 (RPMI-8226): 2.19 µM
- CC50 (RPMI-8226; [14]): > 100 µM
- TGI (RPMI-8226; read-out: pTGI (converted)): 6.92 µM
- GI50 (SR): 2.34 µM
- CC50 (SR; [14]): > 100 µM
- TGI (SR; read-out: pTGI (converted)): 7.59 µM
- GI50 (A549): 3.89 µM
- CC50 (A549; [14]): > 100 µM
- TGI (A549; read-out: pTGI): > 100 µM
- GI50 ([2]; HOP-92): 1.45 µM
- CC50 ([2]; HOP-92, read-out: pLC50 (the source's name) (converted)): > 100 µM
- TGI ([2]; HOP-92, read-out: pTGI (converted)): 5.37 µM
- GI50 (NCI-H23): 5.62 µM
- CC50 (NCI-H23; [14]): > 100 µM
- TGI (NCI-H23; read-out: pTGI): > 100 µM
- GI50 (NCI-H460): 3.02 µM
- CC50 (NCI-H460; [14]): > 100 µM
- TGI (NCI-H460; read-out: pTGI (converted)): 87.1 µM
- GI50 (NCI-H522): 3.98 µM
- CC50 (NCI-H522; [14]): > 100 µM
- TGI (NCI-H522; read-out: pTGI): > 100 µM
- GI50 (COLO 205): 1.66 µM
- CC50 (COLO 205; [14]): 6.61 µM
- TGI (COLO 205; read-out: pTGI (converted)): 3.31 µM
- GI50 ([3]; HCC 2998): 4.57 µM
- CC50 ([3]; HCC 2998, read-out: pLC50 (the source's name) (converted)): > 100 µM
- TGI ([3]; HCC 2998, read-out: pTGI): > 100 µM
- GI50 (KM12): 4.17 µM
- CC50 (KM12; [14]): > 100 µM
- TGI (KM12; read-out: pTGI): > 100 µM
- GI50 (SW-620): 3.47 µM
- CC50 (SW-620; [14]): > 100 µM
- TGI (SW-620; read-out: pTGI): > 100 µM
- GI50 (SF-268): 4.9 µM
- CC50 (SF-268; [14]): > 100 µM
- TGI (SF-268; read-out: pTGI): > 100 µM
- GI50 ([4]; SF-295): 2.88 µM
- CC50 ([4]; SF-295, read-out: pLC50 (the source's name) (converted)): > 100 µM
- TGI ([4]; SF-295, read-out: pTGI): > 100 µM
- GI50 (SNB-19): 5.25 µM
- CC50 (SNB-19; [14]): > 100 µM
- TGI (SNB-19; read-out: pTGI): > 100 µM
- GI50 [5]: 3.63 µM
- CC50 [5, 14]: > 100 µM
- TGI ([5]; read-out: pTGI (converted)): 21.4 µM
- GI50 (MDA-MB-435): 3.02 µM
- CC50 (MDA-MB-435; [14]): > 100 µM
- TGI (MDA-MB-435; read-out: pTGI): > 100 µM
- GI50 ([6]; UACC-257): 2.57 µM
- CC50 ([6]; UACC-257, read-out: pLC50 (the source's name) (converted)): > 100 µM
- TGI ([6]; UACC-257, read-out: pTGI): > 100 µM
- GI50 ([7]; OVCAR-3): 3.98 µM
- CC50 ([7]; OVCAR-3, read-out: pLC50 (the source's name) (converted)): > 100 µM
- TGI ([7]; OVCAR-3, read-out: pTGI): > 100 µM
- GI50 ([8]; OVCAR-4): 3.24 µM
- CC50 ([8]; OVCAR-4, read-out: pLC50 (the source's name) (converted)): > 100 µM
- TGI ([8]; OVCAR-4, read-out: pTGI): > 100 µM
- GI50 ([9]; OVCAR-8): 3.47 µM
- CC50 ([9]; OVCAR-8, read-out: pLC50 (the source's name) (converted)): > 100 µM
- TGI ([9]; OVCAR-8, read-out: pTGI): > 100 µM
- GI50 (SK-OV-3): 3.02 µM
- CC50 (SK-OV-3; [14]): > 100 µM
- TGI (SK-OV-3; read-out: pTGI): > 100 µM
- GI50 (786-0): 3.02 µM
- CC50 (786-0; [14]): > 100 µM
- TGI (786-0; read-out: pTGI): 43.7 µM
- GI50 (A498): 1.45 µM
- CC50 (A498; [14]): > 100 µM
- TGI (A498; read-out: pTGI (converted)): 6.31 µM
- GI50 (CAKI-1 [10]): 2.34 µM
- CC50 (CAKI-1 [10]; [14]): > 100 µM
- TGI (CAKI-1 [10]; read-out: pTGI): > 100 µM
- GI50 ([11]; RXF 393): 3.09 µM
- CC50 ([11]; RXF 393, read-out: pLC50 (the source's name) (converted)): > 100 µM
- TGI ([11]; RXF 393, read-out: pTGI): > 100 µM
- GI50 (SN12C): 3.47 µM
- CC50 (SN12C; [14]): > 100 µM
- TGI (SN12C; read-out: pTGI): > 100 µM
- GI50 (TK-10): 3.16 µM
- CC50 (TK-10; [14]): > 100 µM
- TGI (TK-10; read-out: pTGI (converted)): 70.8 µM
- GI50 ([12]; UO-31): 2.14 µM
- CC50 ([12]; UO-31, read-out: pLC50 (the source's name) (converted)): > 100 µM
- TGI ([12]; UO-31, read-out: pTGI): > 100 µM
- GI50 (PC-3): 2.45 µM
- CC50 (PC-3; [14]): > 100 µM
- TGI (PC-3; read-out: pTGI): > 100 µM
- GI50 (DU-145): 5.37 µM
- CC50 (DU-145; [14]): > 100 µM
- TGI (DU-145; read-out: pTGI): > 100 µM
- GI50 (MCF7): 2.82 µM
- CC50 (MCF7; [14]): > 100 µM
- TGI (MCF7; read-out: pTGI (converted)): 19.1 µM
- GI50 (MDA-MB-231): 3.02 µM
- CC50 (MDA-MB-231; [14]): > 100 µM
- TGI (MDA-MB-231; read-out: pTGI (converted)): 79.4 µM
- GI50 ([13]; BT-549): 2.09 µM
- CC50 ([13]; BT-549, read-out: pLC50 (the source's name) (converted)): > 100 µM
- TGI ([13]; BT-549, read-out: pTGI (converted)): 7.94 µM
- GI50 (T47D): 2.88 µM
- CC50 (T47D; [14]): > 100 µM
- TGI (T47D; read-out: pTGI): > 100 µM
- GI50 (MDA-MB-468): 1.62 µM
- CC50 (MDA-MB-468; [14]): > 100 µM
- TGI (MDA-MB-468; read-out: pTGI (converted)): 5.89 µM
